Reference: ChEMBL document CHEMBL1158173, “Carbodithioic acid esters of fluoxetine, a novel class of dual-function spermicides” (2008)
In brackets after ≈: the same amount, converted by molar mass. Activity calls are given as the source filed them. No cut-off for these calls is given here.

Tests used:
Format in all cases: functional
[1] = (§1) Spermicidal activity in liquefied human semen assessed as drug level required to kill 100% sperm in 20 seconds
Aspergillus fumigatus = assay: Antifungal activity against Aspergillus fumigatus after 48 hrs by broth microdilution technique
[2] = system: Trichophyton mentagrophytes; assay: Antifungal activity against Trichophyton mentagrophytes after 48 hrs by broth microdilution technique
Candida albicans [3] = assay: Antifungal activity against Candida albicans after 48 hrs by broth microdilution technique
Candida parapsilosis [4] = assay: (§2) Antifungal activity against Candida parapsilosis ATCC 22019 after 48 hrs by broth microdilution technique; details: for MIC: Lodderomyces parapsilosis, ATCC 22019, 48 h
Trichomonas vaginalis = assay: Antitrichomonas activity against Trichomonas vaginalis after 48 hrs by trypan blue staining
Summary of the method: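 Trichomonas vaginalis was grown in TYM medium and used in log phase, one day after routine subculture. Compounds in DMSO stock were serially diluted in TYM medium, with DMSO/TYM as vehicle control. Wells received 5 × 10³ trophozoites and were incubated anaerobically at 37 °C. Viability was scored daily by trypan blue and cell counts, and MIC was read at 48 h. Finer dilutions were then retested, and the final MIC was taken from a concentration versus viable-trophozoite-number curve.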

Sporothrix schenckii = assay: Antifungal activity against Sporothrix schenckii after 48 hrs by broth microdilution technique
Cryptococcus neoformans = assay: Antifungal activity against Cryptococcus neoformans after 48 hrs by broth microdilution technique
Candida albicans [5] = assay: Antifungal activity against Candida albicans MTCC 1346 after 48 hrs by broth microdilution technique; details: MTCC 1346, 48 h
Candida albicans [6] = assay: Antifungal activity against Candida albicans ATCC 6019 after 48 hrs by broth microdilution technique; details: ATCC 6019, 48 h
Candida albicans [7] = assay: Antifungal activity against Candida albicans ATCC 66027 after 48 hrs by broth microdilution technique; details: ATCC 66027, 48 h
Candida albicans [8] = assay: Antifungal activity against Candida albicans MTCC 183 after 48 hrs by broth microdilution technique; details: MTCC 183, 48 h
Candida albicans [9] = assay: Antifungal activity against Candida albicans ATCC 10453 after 48 hrs by broth microdilution technique; details: ATCC 10453, 48 h
Candida parapsilosis [10] = assay: as §2; details: Lodderomyces parapsilosis, ATCC 22019, 48 h
Pichia kudriavzevii = assay: Antifungal activity against Candida krusei ATCC 6258 after 48 hrs by broth microdilution technique; details: ATCC 6258, 48 h
Candida albicans [11] = assay: Antifungal activity against Candida albicans ATCC 10231 after 48 hrs by broth microdilution technique; details: ATCC 10231, 48 h
Sperm = assay: as §1

Structure (SMILES)	MEC [1]	MIC (Aspergillus fumigatus)	MIC [2]	MIC (Candida albicans [3])	MIC (Candida parapsilosis [4])	MIC (Trichomonas vaginalis)	MIC (Sporothrix schenckii)	MIC (Cryptococcus neoformans)	Activity (Sporothrix schenckii)	Activity (Cryptococcus neoformans)	Activity (Aspergillus fumigatus)	Activity [2]	Activity (Candida albicans [3])	Activity (Sperm)	Activity (Candida parapsilosis [4])	also measured
CCN(CC)CCSC(=S)N(C)CCC(Oc1ccc(C(F)(F)F)cc1)c1ccccc1 (configuration not stated)	1%	6.25 µg/mL (≈ 12.9 µM)	12.5 µg/mL (≈ 25.8 µM)	50 µg/mL (≈ 103 µM)	50 µg/mL (≈ 103 µM)	24 µg/mL (≈ 49.5 µM)	6.25 µg/mL (≈ 12.9 µM)	50 µg/mL (≈ 103 µM)								
CN(C)CCSC(=S)N(C)CCC(Oc1ccc(C(F)(F)F)cc1)c1ccccc1 (configuration not stated)	1%	25 µg/mL (≈ 54.8 µM)	6.25 µg/mL (≈ 13.7 µM)	50 µg/mL (≈ 110 µM)	50 µg/mL (≈ 110 µM)	52 µg/mL (≈ 114 µM)	12.5 µg/mL (≈ 27.4 µM)	50 µg/mL (≈ 110 µM)								
CN(CCC(Oc1ccc(C(F)(F)F)cc1)c1ccccc1)C(=S)SCC(O)CN1CCCCCC1 (configuration not stated)	0.5%	25 µg/mL (≈ 46.2 µM)	25 µg/mL (≈ 46.2 µM)	50 µg/mL (≈ 92.5 µM)	50 µg/mL (≈ 92.5 µM)	> 200 µg/mL			inactive	inactive						
CN(CCC(Oc1ccc(C(F)(F)F)cc1)c1ccccc1)C(=S)SCCN1CCCC1 (configuration not stated)	0.05%	12.5 µg/mL (≈ 25.9 µM)	12.5 µg/mL (≈ 25.9 µM)	6.25 µg/mL (≈ 12.9 µM)	3.12 µg/mL (≈ 6.46 µM)	14 µg/mL (≈ 29 µM)	25 µg/mL (≈ 51.8 µM)	3.12 µg/mL (≈ 6.46 µM)								MIC (Candida albicans [5]): 6.25 µg/mL (≈ 12.9 µM); MIC (Candida albicans [6]): 6.25 µg/mL (≈ 12.9 µM); MIC (Candida albicans [7]): 6.25 µg/mL (≈ 12.9 µM); MIC (Candida albicans [8]): 3.12 µg/mL (≈ 6.47 µM); MIC (Candida albicans [9]): 6.25 µg/mL (≈ 12.9 µM); MIC (Candida parapsilosis [10]): 3.12 µg/mL (≈ 6.47 µM); MIC (Pichia kudriavzevii): 6.25 µg/mL (≈ 12.9 µM); MIC (Candida albicans [11]): 6.25 µg/mL (≈ 12.9 µM)
CCCCCCCCCc1ccc(OCCOCCOCCOCCOCCOCCOCCOCCOCCO)cc1 [NONOXYNOL 9]	0.05%				50 µg/mL (≈ 81.1 µM)	23 µg/mL (≈ 37.3 µM)			inactive	inactive	inactive	inactive	inactive			
CN(CCC(Oc1ccc(C(F)(F)F)cc1)c1ccccc1)C(=S)SCC(O)CN1CCOCC1 (configuration not stated)		50 µg/mL (≈ 94.6 µM)							inactive	inactive		inactive	inactive	inactive	inactive	
CN(CCC(Oc1ccc(C(F)(F)F)cc1)c1ccccc1)C(=S)[S-].[Na+] (configuration not stated)	1%					96 µg/mL		25 µg/mL	inactive		inactive	inactive	inactive		inactive	
CN(CCC(Oc1ccc(C(F)(F)F)cc1)c1ccccc1)C(=S)SCC(O)CN1CCCCC1 (configuration not stated)			50 µg/mL (≈ 94.9 µM)		50 µg/mL (≈ 94.9 µM)				inactive	inactive	inactive		inactive	inactive		
CNCCC(Oc1ccc(C(F)(F)F)cc1)c1ccccc1 (configuration not stated) [FLUOXETINE]			50 µg/mL (≈ 162 µM)	50 µg/mL (≈ 162 µM)	50 µg/mL (≈ 162 µM)	28 µg/mL (≈ 90.5 µM)	50 µg/mL (≈ 162 µM)	25 µg/mL (≈ 80.8 µM)			inactive					
CN(CCC(Oc1ccc(C(F)(F)F)cc1)c1ccccc1)CC(O)CSC(=S)N(C)Cc1ccccc1 (configuration not stated)									inactive	inactive	inactive	inactive	inactive	inactive	inactive	
CN1CCN(C(=S)SCC(O)CN(C)CCC(Oc2ccc(C(F)(F)F)cc2)c2ccccc2)CC1 (configuration not stated)	1%		25 µg/mL (≈ 46.2 µM)			6.68 µg/mL (≈ 12.3 µM)		12.5 µg/mL (≈ 23.1 µM)	inactive		inactive		inactive		inactive	
CN(CCC(Oc1ccc(C(F)(F)F)cc1)c1ccccc1)C(=S)SCC(O)CN1CCCC1 (configuration not stated)	0.5%	50 µg/mL (≈ 97.5 µM)	25 µg/mL (≈ 48.8 µM)		50 µg/mL (≈ 97.5 µM)	6.95 µg/mL (≈ 13.6 µM)	50 µg/mL (≈ 97.5 µM)			inactive			inactive			
CN(CCC(Oc1ccc(C(F)(F)F)cc1)c1ccccc1)C(=S)SCc1ccccc1 (configuration not stated)	1%					> 200 µg/mL			inactive	inactive	inactive	inactive	inactive		inactive	
CN1CCN(CC(O)CSC(=S)N(C)CCC(Oc2ccc(C(F)(F)F)cc2)c2ccccc2)CC1 (configuration not stated)	0.5%	25 µg/mL (≈ 46.2 µM)	25 µg/mL (≈ 46.2 µM)	50 µg/mL (≈ 92.3 µM)	50 µg/mL (≈ 92.3 µM)	12 µg/mL (≈ 22.2 µM)	25 µg/mL (≈ 46.2 µM)	25 µg/mL (≈ 46.2 µM)								
Cc1ncc([N+](=O)[O-])n1CCO [METRONIDAZOLE]						0.54 µg/mL (≈ 3.16 µM)			inactive	inactive	inactive	inactive	inactive	inactive	inactive	
CN(CCC(Oc1ccc(C(F)(F)F)cc1)c1ccccc1)C(=S)SCCCl (configuration not stated)	1%	50 µg/mL (≈ 112 µM)	12.5 µg/mL (≈ 27.9 µM)	50 µg/mL (≈ 112 µM)	25 µg/mL (≈ 55.8 µM)	> 200 µg/mL	25 µg/mL (≈ 55.8 µM)	50 µg/mL (≈ 112 µM)								
CN(CCC(Oc1ccc(C(F)(F)F)cc1)c1ccccc1)CC(O)CSC(=S)N1CCCCC1 (configuration not stated)								25 µg/mL (≈ 47.5 µM)	inactive		inactive	inactive	inactive	inactive	inactive	
CN(CCC(Oc1ccc(C(F)(F)F)cc1)c1ccccc1)C(=S)SCCN1CCOCC1 (configuration not stated)									inactive	inactive	inactive	inactive	inactive	inactive	inactive	
CN(CCC(Oc1ccc(C(F)(F)F)cc1)c1ccccc1)C(=S)SCCN1CCCCC1 (configuration not stated)	1%	12.5 µg/mL (≈ 25.2 µM)	6.25 µg/mL (≈ 12.6 µM)	3.12 µg/mL (≈ 6.28 µM)	1.56 µg/mL (≈ 3.14 µM)	13.5 µg/mL (≈ 27.2 µM)	6.25 µg/mL (≈ 12.6 µM)	1.56 µg/mL (≈ 3.14 µM)								
CN(CCC(Oc1ccc(C(F)(F)F)cc1)c1ccccc1)CC(O)CSC(=S)N1CCOCC1 (configuration not stated)			12.5 µg/mL (≈ 23.6 µM)		50 µg/mL (≈ 94.6 µM)		25 µg/mL (≈ 47.3 µM)			inactive	inactive		inactive	inactive		
OC(Cn1cncn1)(Cn1cncn1)c1ccc(F)cc1F [FLUCONAZOLE]				0.5 µg/mL (≈ 1.63 µM)												MIC (Candida albicans [5]): 2 µg/mL (≈ 6.53 µM); MIC (Candida albicans [6]): 0.25 µg/mL (≈ 0.816 µM); MIC (Candida albicans [7]): 0.25 µg/mL (≈ 0.816 µM); MIC (Candida albicans [8]): 0.5 µg/mL (≈ 1.63 µM); MIC (Candida albicans [9]): 1 µg/mL (≈ 3.27 µM); MIC (Candida parapsilosis [10]): 1 µg/mL (≈ 3.27 µM); MIC (Pichia kudriavzevii): 4 µg/mL (≈ 13.1 µM); MIC (Candida albicans [11]): 1 µg/mL (≈ 3.27 µM)
CN(CCC(Oc1ccc(C(F)(F)F)cc1)c1ccccc1)CC(O)CSC(=S)N1CCCC1 (configuration not stated)									inactive	inactive	inactive	inactive	inactive	inactive	inactive	
CN(CCC(Oc1ccc(C(F)(F)F)cc1)c1ccccc1)CC(O)CSC(=S)N1CCCCCC1 (configuration not stated)									inactive	inactive	inactive	inactive	inactive	inactive	inactive	
CCN(CC)CC(O)CSC(=S)N(C)CCC(Oc1ccc(C(F)(F)F)cc1)c1ccccc1 (configuration not stated)	0.5%	50 µg/mL (≈ 97.1 µM)	25 µg/mL (≈ 48.6 µM)		50 µg/mL (≈ 97.1 µM)	> 200 µg/mL			inactive	inactive			inactive			
